Source: ChEMBL document CHEMBL3046450, “Pyrrole- and dihydropyrrole-fused neonicotinoids: design, synthesis, and insecticidal evaluation” (2013)
Values after ≈ are worked out from the molar mass of the structure shown.

Legend:
Aphis craccivora [1] = assay: Insecticidal activity against Aphis craccivora (cowpea aphid) assessed as mortality; assay type: functional
In short: (§1)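 Compounds dissolved in DMF, then diluted with water containing Triton X-100 (0.1 mg L−1) to test concentrations of 500.0, 250.0 and 125.0 mg L−1, plus others; mortality of cowpea aphids was scored.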

Aphis craccivora [2] = assay: Insecticidal activity against Aphis craccivora (cowpea aphid) assessed as mortality at 500 mg/l; assay type: functional; in short: as §1

| Compound | LC50 (Aphis craccivora [1]) [µg/mL] | Activity (Aphis craccivora [2]) [%] |
| --- | --- | --- |
| CCCOc1c([N+](=O)[O-])c2n(c1C)CCN2Cc1ccc(Cl)nc1 | 24.5 (≈ 69.8 µM) | 100 |
| CCN(Cc1ccc(Cl)nc1)C1=C([N+](=O)[O-])C(OC(C)C)C(C)(O)N1C (stereo unspecified) | – | 21.2 |
| CCCCOc1c([N+](=O)[O-])c2n(c1C)CCN2Cc1ccc(Cl)nc1 | 39.5 (≈ 108 µM) | 100 |
| CCOC1C([N+](=O)[O-])=C(N(CC)Cc2ccc(Cl)nc2)N(C)C1(C)O (stereo unspecified) | – | 29.7 |
| COc1c([N+](=O)[O-])c2n(c1C)CCN2Cc1ccc(Cl)nc1 | 14.6 (≈ 45.2 µM) | 100 |
| CCN(Cc1ccc(Cl)nc1)c1c([N+](=O)[O-])c(OC)c(C)n1C | – | 91 |
| O=[N+]([O-])/N=C1\NCCN1Cc1ccc(Cl)nc1 [IMIDACLOPRID] | 8.9 (≈ 34.8 µM) | 100 |
| CC12OCCCCOC1C([N+](=O)[O-])=C1N(Cc3ccc(Cl)nc3)CCN12 (stereo unspecified) | 14.8 (≈ 38.9 µM) | 100 |
| CCOC1C([N+](=O)[O-])=C2N(Cc3ccc(Cl)nc3)CCN2C1(C)OCC (stereo unspecified) | 0.6 (≈ 1.57 µM) | 100 |
| CCCCOC1C([N+](=O)[O-])=C(N(CC)Cc2ccc(Cl)nc2)N(C)C1(C)O (stereo unspecified) | – | 16.4 |
| COC1C([N+](=O)[O-])=C2N(Cc3ccc(Cl)nc3)CCN2C1(C)OC (stereo unspecified) | 0.7 (≈ 1.97 µM) | 100 |
| CC12OCCOC1C([N+](=O)[O-])=C1N(Cc3ccc(Cl)nc3)CCN12 (stereo unspecified) | 10 (≈ 28.3 µM) | 100 |
| CC1(O)C(O)C([N+](=O)[O-])=C2N(Cc3ccc(Cl)nc3)CCN21 (stereo unspecified) | 2 (≈ 6.12 µM) | 100 |
| CCOc1c([N+](=O)[O-])c2n(c1C)CCN2Cc1ccc(Cl)nc1 | 37.3 (≈ 111 µM) | 100 |
| CC1C(=O)C([N+](=O)[O-])=C2N(Cc3ccc(Cl)nc3)CCN21 (stereo unspecified) | 43.5 (≈ 141 µM) | 100 |
| CCN(Cc1ccc(Cl)nc1)C1=C([N+](=O)[O-])C(OC)C(C)(O)N1C (stereo unspecified) | – | 21.6 |
| CC12OCCCOC1C([N+](=O)[O-])=C1N(Cc3ccc(Cl)nc3)CCN12 (stereo unspecified) | 11.1 (≈ 30.3 µM) | 100 |
| CCCOC1C([N+](=O)[O-])=C(N(CC)Cc2ccc(Cl)nc2)N(C)C1(C)O (stereo unspecified) | – | 19 |
| CCCCOC1C([N+](=O)[O-])=C2N(Cc3ccc(Cl)nc3)CCN2C1(C)OCCCC (stereo unspecified) | 3.4 (≈ 7.75 µM) | 100 |
| CCOc1c([N+](=O)[O-])c(N(CC)Cc2ccc(Cl)nc2)n(C)c1C | – | 84 |
| CCCOc1c([N+](=O)[O-])c(N(CC)Cc2ccc(Cl)nc2)n(C)c1C | – | 77 |
| CCCOC1C([N+](=O)[O-])=C2N(Cc3ccc(Cl)nc3)CCN2C1(C)OCCC (stereo unspecified) | 0.8 (≈ 1.95 µM) | 100 |
